Test [1] has as its system Caco-2. Kind of test: Antiproliferative activity against human Caco-2 cells after 72 hrs by WST1 assay. It is filed as functional, cell-based. The settings on record: Caco-2, 72 h. The procedure, abridged: (§1)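 Seeding densities (cells/mL) were CEM 0.2×10^6, Jurkat 0.6×10^6, Raji 0.4×10^6, MCF-7 0.2×10^6 and Caco-2 0.2×10^6, in RPMI 1640 with 10% FCS, non-essential amino acids, pyruvate, glutamine and gentamicin. Cells were exposed to 12.5–100 µM (DMSO stocks, 0.1% DMSO controls) for 72 h at 37 °C. WST-1 was added for 4 h and read at 492 nm. IC50 is for 50% growth inhibition.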

Test [2] concerns Jurkat. Kind of test: Antiproliferative activity against human Jurkat cells after 72 hrs by WST1 assay. It is filed as functional, cell-based. The procedure, abridged: as §1
A general note: Tetrazolium assays rely on reduction of a dye to a coloured formazan, in cell work by metabolically active cells.

Test [3] has as its system Raji. Description: Antiproliferative activity against human Raji cells at 100 uM after 72 hrs by WST1 assay. It is filed as functional. In outline:
(§2)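 Cells were exposed to compound for 72 h at 37 °C in RPMI 1640 with 10% FCS. Densities (cells/mL) were CEM 0.2×10^6, Jurkat 0.6×10^6, Raji 0.4×10^6, MCF-7 and Caco-2 0.2×10^6. WST-1 was then added for 4 h and absorbance read at 492 nm. Living cells are given as % of untreated-control OD (100 = no activity), with 0.1% DMSO vehicle controls and etoposide as positive control.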

Test [4] concerns Jurkat. Description: Antiproliferative activity against human Jurkat cells at 100 uM after 72 hrs by WST1 assay. The format is functional. In outline:
as §2

The test system of test [5] is Raji. Kind of test: Antiproliferative activity against human Raji cells after 72 hrs by WST1 assay. The format is functional, cell-based. The procedure, abridged: as §1
Test [6] deals with CCRF-CEM. Description: Antiproliferative activity against human CEM cells after at 100 uM 72 hrs by WST1 assay. It is filed as functional. The procedure, abridged:
as §2

Test [7] deals with MCF7. Kind of test: Antiproliferative activity against human MCF7 cells at 100 uM after 72 hrs by WST1 assay. It is filed as functional. The procedure, abridged:
as §2

In test [8] the test system is MCF7. Description: Antiproliferative activity against human MCF7 cells after 72 hrs by WST1 assay. It is filed as functional, cell-based. The settings on record: MCF7, 72 h. In outline: as §1
Test [9] relates to Caco-2. Kind of test: Antiproliferative activity against human Caco-2 cells at 100 uM after 72 hrs by WST1 assay. The format is functional. The procedure, abridged:
as §2

For test [10], the system named is CCRF-CEM. Description: Antiproliferative activity against human CEM cells after 72 hrs by WST1 assay. It is filed as functional, cell-based. The procedure, abridged:
as §1

In ChEMBL document CHEMBL1165902, “Synthesis and antiproliferative activity of oxazinocarbazole and N,N-bis(carbazolylmethyl)amine derivatives” (Eur J Med Chem, 2010) one finds IC50 and Activity data, which are given here for six molecules.

Take `C=CCN1COc2cc3c(cc2C1)c1ccccc1n3C`: the IC50 is 32.1 µM in the test with Caco-2 [1]; 50 µM with Jurkat [2]; 56.2 µM in the test on Raji [5]; 62.6 µM in the test on MCF7 [8]; 50.1 µM with CCRF-CEM [10]. Besides, the Activity is listed as 10.5% in the test on Raji [3]; 1.5% with Jurkat [4]; 1.5% with CCRF-CEM [6]; 1.5% with MCF7 [7]; 2.5% in the test with Caco-2 [9].
For the molecule `C=CCN1COc2c(ccc3c2c2ccccc2n3CC=C(C)C)C1`, the IC50 came out at 43.8 µM in the test with Caco-2 [1]; 11.8 µM in the test with Jurkat [2]; 11.9 µM with Raji [5]; 37 µM in the test on MCF7 [8]; 11.8 µM with CCRF-CEM [10]. Besides, the Activity with Raji [3] stood at 3.5%; in the test with Jurkat [4], 2%; in the test on CCRF-CEM [6], 4%; with MCF7 [7], 2%; in the test with Caco-2 [9], 30%.
Consider `CC(C)=CCn1c2ccccc2c2c3c(ccc21)CN(Cc1ccccc1)CO3`, for which the IC50 amounted to 75 µM in the test with Caco-2 [1]; 55.5 µM in the test on Jurkat [2]; 39.3 µM with Raji [5]; 75 µM in the test with MCF7 [8]; 37.6 µM with CCRF-CEM [10]. Besides, the Activity was found to be 7% in the test on Raji [3]; 7.5% with Jurkat [4]; 5.5% with CCRF-CEM [6]; 27.5% with MCF7 [7]; 53% in the test on Caco-2 [9].
On to `Cn1c2ccccc2c2ccc3c(c21)CN(Cc1ccccc1)CO3`, for which the IC50 in the test on Caco-2 [1] was determined as 62.5 µM; with Jurkat [2], 74.2 µM; in the test on Raji [5], 75 µM; in the test on MCF7 [8], 72.1 µM; in the test with CCRF-CEM [10], 70.8 µM. Also, the Activity in the test with Raji [3] was determined as 31.5%; in the test with Jurkat [4], 5.5%; in the test with CCRF-CEM [6], 1.5%; in the test with MCF7 [7], 60.5%; in the test with Caco-2 [9] it was 6%.
In the case of `Cc1ccc(CN2COc3cc4c(cc3C2)c2ccccc2n4C)cc1`, the IC50 in the test on Caco-2 [1] came to 57.4 µM; with Jurkat [2], 71.1 µM; in the test on Raji [5], 72.8 µM; in the test on MCF7 [8], 75 µM; in the test on CCRF-CEM [10], 68.8 µM. Moreover, the Activity came out at 27% in the test on Raji [3]; 2.5% with Jurkat [4]; 1% in the test on CCRF-CEM [6]; 27.5% in the test on MCF7 [7]; 6.5% with Caco-2 [9].
In the case of `Cn1c2ccccc2c2cc3c(cc21)OCN(Cc1ccccn1)C3`, the IC50 in the test on Caco-2 [1] is 43.7 µM; with Jurkat [2] it was 11.5 µM; with Raji [5], 12.1 µM; in the test with MCF7 [8] it was 56.4 µM; in the test on CCRF-CEM [10] it was 16.5 µM. Besides, the Activity came out at 38% with Raji [3]; 3.5% in the test on Jurkat [4]; 1.5% in the test on CCRF-CEM [6]; 5% in the test with MCF7 [7]; 7.5% with Caco-2 [9].

The term IC50 denotes the concentration that inhibits the measured activity by half. Read a low IC50 as inhibition by little substance.
